Wee1 stabilizer = human Wee1 degradation inhibition, primary screen; hit rate 1.2% among 220,000; P30291; reporter increase, % at 5 µM; HeLa Luc-Wee1K328M stability, luciferase luminescence; 100% = proteasome inhibitor MG132 effect;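 active = activation above the mean of all tested compounds plus 3 SD, set per screening run, cut at about 8.8% in these data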;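 note: cells exposed to compound for 20 h before luminescence read; 0% = DMSO alone and 100% = MG132 at 30 µM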
Target sequence (P30291 whole entry K328M): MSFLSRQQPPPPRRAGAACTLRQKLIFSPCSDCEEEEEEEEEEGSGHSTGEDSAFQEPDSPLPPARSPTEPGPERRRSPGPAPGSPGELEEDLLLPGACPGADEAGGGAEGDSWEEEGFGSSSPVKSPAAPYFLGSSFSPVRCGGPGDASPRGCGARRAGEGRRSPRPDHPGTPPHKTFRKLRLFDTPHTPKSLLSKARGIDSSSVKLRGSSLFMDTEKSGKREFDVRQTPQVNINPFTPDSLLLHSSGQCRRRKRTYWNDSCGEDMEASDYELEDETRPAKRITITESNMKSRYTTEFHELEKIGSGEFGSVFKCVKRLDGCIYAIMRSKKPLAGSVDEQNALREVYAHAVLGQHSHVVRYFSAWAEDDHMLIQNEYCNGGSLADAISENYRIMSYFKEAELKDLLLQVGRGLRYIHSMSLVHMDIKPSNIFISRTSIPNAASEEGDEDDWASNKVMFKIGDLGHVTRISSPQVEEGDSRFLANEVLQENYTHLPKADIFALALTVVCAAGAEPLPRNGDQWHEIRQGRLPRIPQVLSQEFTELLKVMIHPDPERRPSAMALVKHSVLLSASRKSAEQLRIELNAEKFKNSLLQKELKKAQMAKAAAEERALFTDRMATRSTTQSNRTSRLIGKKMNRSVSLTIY
bCat nuc transl = modulators of beta-catenin nuclear translocation. HeLa beta-catenin nuclear translocation, immunofluorescence imaging. nuclear translocation activity, % at 5 µM. hit rate 0.3% among 190,000;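 active = nuclear translocation activity above 50% at 5 µM, with a well cell count of 50 or more; inconclusive = wells under 50 cells across six images, flagged as toxic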;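 note: per-cell ratio of nuclear to cytoplasmic median beta-catenin stain intensity; plate controls were DMSO negative control for no effect and GSK-3 inhibitor IX positive control for full effect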
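Test system: human HeLa cells, native beta-catenin. Compound dosing: 5 µM primary single dose, 0.1% DMSO, 0.02–20 µM confirmation series. Incubation: compound exposure 24 h at 37°C. Detection: beta-catenin immunostaining with DAPI counterstain, 20x imaging, 6 fields/well. Read-out basis: Nuclear/cytoplasmic beta-catenin signal ratio, % activation.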
Autophagy mod = modulators of autophagy; hit rate 0.98% among 190,000; AID 463193; MEF GFP-LC3 puncta imaging; test concentration mostly 10 µM; calls only at 10 µM (by protocol);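 active = percentage of spot-positive cells more than 3 SD above its plate mean, without a fluorescence outlier flag or 80% toxicity; inconclusive = no clear call, values can overlap the other calls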;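 note: spot-positive cell cutoff set from DMSO-treated cells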
MT stabilize HCS = microtubule stabilization, imaging screen; hit rate 0.83% among 200,000; % tubulin-high responders, % at 10 µM; HeLa tubulin immunostaining HCS, 24 h; share of cells brighter than vehicle mean+2SD;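 active = plate Z-score above 3 for both tubulin-high and condensed-nucleus cell shares, with cell loss under 80%, at 10 µM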;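 note: anti alpha tubulin signal scored within the nucleus-defined area of each cell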
Insulin prom up = MIN6 insulin promoter up-regulation; z-score at 5 µM; MIN6 insulin promoter-GFP reporter, high-content imaging; hits give high values; AID 1625; hit rate 0.3% among 190,000;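 active = z-score above 3 at 5 µM with at least 500 cells counted in the well; inconclusive = wells under 500 cells, flagged as cytotoxic or low count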
* = called active by the depositor; i = inactive; ? = inconclusive; / = no result shown; + = active, no number. Compounds with a hit are over-represented: about 2.9% of the library has one in this group of screens.

SMILES | Wee1 stabilizer | bCat nuc transl | Autophagy mod | MT stabilize HCS | Insulin prom up
Cn1c(-c2c(N)n(CCc3ccccc3)c3nc4ccccc4nc23)nc2ccccc21 | 1 | / | + | 2 | 1.7
CCOC(=O)Cc1c(C)nc2c(-c3cccc(Br)c3)cnn2c1C | 10* | 0 | i | 2 | -0.3
c1ccc(-n2ncc3c(NCc4ccccn4)ncnc32)cc1 | 7 | / | i | 2 | 0.42
Cc1ccc2nc(N3CC(=O)Nc4ccccc43)nc(-c3ccccc3)c2c1 | 9.6* | 2 | i | 7 | 0.16
CC(=O)c1ccc(NC(=O)C2Cc3ccccc3CN2C(=O)c2ccccc2)cc1 (stereo not given) | 0 | 0 | i | 6 | 0.13
COc1ccc(-c2[nH]ncc2CN(C)Cc2nonc2C)c(OC)c1 | -2 | 2 | i | 2 | -1.1
NS(=O)(=O)c1cccc(NC(=S)NC(=O)C23CC4CC(CC(C4)C2)C3)c1 | 2 | 2 | i | 2 | /
CC(C)C(NC(=O)c1cccnc1)C(=O)O (stereo not given) | 1 | 0 | i | 1 | /
COc1ccc(/C=C/CN2CCCC(CO)(Cc3cccc(Cl)c3)C2)cc1 (stereo not given) | 3 | 5 | i | 3 | /
O=C(O)c1ccc(Nc2nc(-c3ccccc3)c3ccccc3n2)cc1 | 3 | -1 | + | 2 | 0.59
COc1ccc(NC(=S)Nc2ccc(N(C)C(C)=O)cc2)cc1 | -2 | 8 | i | 3 | 0.47
O=[N+]([O-])c1ccc(/C=N/NC(=S)Nc2ccc(Cl)cc2Cl)s1 | -3 | 0 | / | / | 0.07
O=C(N/N=C/c1ccc(-c2cccc([N+](=O)[O-])c2)o1)c1ccc([N+](=O)[O-])cc1 | 9.2* | 0 | i | 4 | -0.59
Cc1ccc(C)c(N2CCN(CCCNC(=O)Cn3cccc3C(=O)c3ccccc3)CC2)c1 | -2 | -1 | + | 2 | /
CC(=O)N(c1ccc(C)cc1)c1nc(C)cc(C)c1C#N | -2 | 1 | / | / | 0.33
COc1ccc(-c2csc(NC(=S)NC(=O)/C=C/c3ccco3)n2)cc1OC | -3 | 52* | i | 2 | /
COc1ccc(-c2nc(/C=C3\C(C)=Nc4ccccc43)c(O)o2)cc1 | -2 | -1 | + | 2 | -0.08
Cc1ccc2oc(/N=C(\N)NC(=O)C(C)(C)C)nc2c1 | -5 | 2 | / | / | -0.26
CCN(CCNC(=O)Nc1ccc(Cl)cc1)c1ccccc1 | -3 | 2 | + | 1 | 1.5
COc1ccc(/C=N/NC(=O)C2COc3ccccc3O2)cc1OC (stereo not given) | 1 | 2 | i | 2 | /
Cc1ccc(CCC(=O)Nc2ncc(Cc3cccc(Cl)c3Cl)s2)o1 | -2 | 100* | i | 7 | -0.56
CCOC(=O)c1oc2ccc(S(=O)(=O)n3nc(-c4ccc(C)cc4)cc3N)cc2c1C | 0 | / | i | 6 | -0.4
Cc1cccc(NC(=O)c2ccc(NCCc3ccccc3)c([N+](=O)[O-])c2)c1 | 3 | -1 | + | 14 | -0.12
COc1ccccc1-n1cnnc1SCC(=O)Nc1ncc(Cl)cc1Cl | -2 | 1 | i | 2 | 0.33
CCOC(=O)c1oc2cc(OC(C)=O)ccc2c(=O)c1-c1ccc(OC)c(OC)c1 | 9.3* | 1 | / | / | -0.29
SMILES | Wee1 stabilizer | bCat nuc transl | Autophagy mod | MT stabilize HCS | Insulin prom up
O=C(/C=C/c1cccc([N+](=O)[O-])c1)N1CCN(Cc2ccc3c(c2)OCO3)CC1 | 2 | 1 | i | 3 | /
Cc1ccc(NS(=O)(=O)c2ccc(C(=O)NCC3CCCO3)cc2)cc1 (stereo not given) | 11* | -3 | i | 2 | -0.51
Cc1cccc(N(C(=O)CNC(=O)c2ccco2)C(C(=O)NCC2CCCO2)c2ccccc2)c1 (stereo not given) | -1 | 0 | i | 2 | -0.84
CCOC(=O)C1=C(C)NC2=C(C(=O)OC2)C1c1ccccc1 (stereo not given) | 2 | 81* | i | 28 | -0.73
CCCCOc1ncnc2c1[nH]c1ccc(C)cc12 | 0 | 1 | / | / | -0.88
c1ccc(-c2nnc(CSc3ccc4c(c3)OCCO4)o2)cc1 | 1 | -5 | i | 2 | 0.53
c1cc2c(cc1C1CCCCC1)c1c3n2CCCNC3CCC1 (stereo not given) | 2 | 18 | + | 65 | ?
O=C(/C=C/c1ccco1)NC(=S)Nc1cccc([N+](=O)[O-])c1 | 1 | 2 | i | 15* | -0.43
C=CCC1(C)C(=O)N(c2ccccc2)c2ccccc21 (stereo not given) | 6 | / | i | 3 | -0.44
Cc1cccc2cc3c(nc12)SC(=NCC1CCCO1)N(Cc1ccco1)C3 (stereo not given) | 1 | 3 | i | 32* | -1.1
Cc1cccc(N2CCN(Cc3nc(-c4cccc(Oc5ccccc5)c4)oc3C)CC2)n1 | 1 | 0 | + | 2 | 0.01
CN(Cc1ccccc1)c1nc2nonc2nc1N1CCCC(CN2CCCC2=O)C1 (stereo not given) | 0 | -1 | / | / | 0.47
N#Cc1cccc(C#N)c1Oc1ccc(S(=O)(=O)Nc2ccc(Cl)cc2)cc1 | -1 | 1 | / | / | -0.97
CCN(CC)S(=O)(=O)c1ccc(Cl)c(NC(=O)COC(=O)c2cccn2C)c1 | 3 | -1 | i | 18* | -0.18
CCOC(=O)c1ccc2nc(CCC(=O)N[C@H](C(=O)OC)C(C)C)c(=O)n(CC)c2c1 | 0 | 3 | i | 2 | -0.02
O=C(Cn1nnc(-c2ccccc2Cl)n1)N/N=C/c1ccc2c(c1)OCO2 | 12* | / | i | 1 | /
Cc1ccc2[nH]c(-c3ccccc3)cc(=O)c2c1 | 0 | 93* | i | 43* | -1.7
Nc1nn(-c2ccccc2)c(N)c1N=Nc1ccc2c(c1)OCO2 | 9.8* | 78* | i | 25* | 0.02
O=c1c(C/C=C/c2ccccc2)c(O)ccn1Cc1cccc(Cl)c1 | 11* | -3 | i | 3 | -0.21
CCOC(=O)c1sc2nccc(OC)c2c1N=CN(C)C | -1 | 0 | i | 2 | -0.18
CC1(C)Cc2nc3sc4c(=O)n(CC(=O)NCc5ccccc5)cnc4c3cc2CO1 | 0 | / | i | 34* | /
COc1cccc(NC(=O)c2ccc3c(c2)N(CC(=O)N2CCCCC2)C(=O)C(C)(C)O3)c1 | -3 | -5 | i | 5 | -1.6
Cc1ccc(C(=O)N/N=C\c2ccc(-c3ccc([N+](=O)[O-])cc3)o2)cn1 | -2 | -1 | / | / | -0.14
Cn1c(=O)c2c(nc(CN3CCC(C(N)=O)CC3)n2CCc2ccccc2)n(C)c1=O | -1 | 114* | / | 2 | 0.99
COc1ccc(N2CCN(CCNC(=O)c3ccc(NC(=O)C4CCCO4)cc3)CC2)cc1 (stereo not given) | 0 | 0 | i | 3 | 1.9
SMILES | Wee1 stabilizer | bCat nuc transl | Autophagy mod | MT stabilize HCS | Insulin prom up
c1ccc(SCCOCCN2CCc3ccccc3C2)cc1 | -1 | 1 | i | 1 | -0.09
C=CCn1c(SCc2cc(C(C)=O)ccc2OCC)nc2ccccc2c1=O | 8 | 98* | i | 18* | 1.1
Cc1ccc(N=C2NC(=O)/C(=C/c3cccn3C)S2)cc1 | 5 | 65* | / | / | -1.2
O=C(Nc1ccccc1)C1=C[C@@H](c2ccccc2)C[C@@H](OCc2ccc(CO)cc2)O1 | 0 | -1 | i | 1 | /
CSc1nc2ccccc2cc1/C=C(\C#N)c1ccc(Cl)c(Cl)c1 | -1 | 0 | + | 8 | -0.14
Cc1ccc(-c2nnc(SCC(=O)N/N=C/c3ccc(C)s3)n2-c2ccc(C)cc2)cc1 | -2 | 1 | i | 2 | -0.64
CCC1(C)OCC(Cn2c3ccccc3c3ccccc32)O1 (stereo not given) | -1 | 63* | i | 5 | /

High-throughput results deposited in PubChem BioAssay by several laboratories.
